Experimental findings from paper PMC2606940 (The Journal of General Physiology, 2009) are described below.

SMILES strings stand for the structures. Positions count from the first letter of the chain named. Like-named read-outs stand apart in the source and are kept apart here.

Assay type in all cases: cell-based
What all share (settings): for IC50: read-out: Apparent affinity (K1/2)

In assay [1] the target is T1, wild-type CLC-0 (E166, C212S background) (Torpedo marmorata, UniProt P21564, C212S).
T1 sequence (P21564 1-805 C212S): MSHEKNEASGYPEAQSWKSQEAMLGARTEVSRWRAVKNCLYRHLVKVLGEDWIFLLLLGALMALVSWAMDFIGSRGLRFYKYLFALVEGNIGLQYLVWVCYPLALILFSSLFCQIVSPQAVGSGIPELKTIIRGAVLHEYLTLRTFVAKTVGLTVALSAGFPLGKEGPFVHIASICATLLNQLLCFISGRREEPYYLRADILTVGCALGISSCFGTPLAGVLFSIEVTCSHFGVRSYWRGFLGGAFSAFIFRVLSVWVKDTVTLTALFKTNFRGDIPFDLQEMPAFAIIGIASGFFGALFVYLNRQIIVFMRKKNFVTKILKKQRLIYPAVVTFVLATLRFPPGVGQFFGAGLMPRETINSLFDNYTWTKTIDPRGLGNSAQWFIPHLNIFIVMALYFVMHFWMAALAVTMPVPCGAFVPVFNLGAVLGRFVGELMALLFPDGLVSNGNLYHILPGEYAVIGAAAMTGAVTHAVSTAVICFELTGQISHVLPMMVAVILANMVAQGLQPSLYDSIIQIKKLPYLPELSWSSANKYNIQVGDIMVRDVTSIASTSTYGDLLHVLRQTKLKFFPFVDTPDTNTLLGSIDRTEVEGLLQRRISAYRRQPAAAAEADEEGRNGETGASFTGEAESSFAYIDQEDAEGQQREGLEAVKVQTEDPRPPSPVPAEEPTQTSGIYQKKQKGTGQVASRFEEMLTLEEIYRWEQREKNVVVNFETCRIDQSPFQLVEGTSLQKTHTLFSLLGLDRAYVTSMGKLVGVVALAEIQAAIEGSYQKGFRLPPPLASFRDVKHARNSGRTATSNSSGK
In a few lines:
(§1)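 CLC-0 mutants in the C212S background were transfected into HEK293 cells with lipofectamine and recorded 1–3 d later as excised inside-out patches. Both sides held 130 mM NaCl, 5 mM MgCl2, 10 mM HEPES and 1 mM EGTA, pH 7.4. CPA was perfused continuously onto the cytoplasmic face. Steady-state current over the last 10 ms was normalized to bracketing blocker-free controls and fitted to a Langmuir function for K1/2. Values are mean ± SEM of ~4–6 patches.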

Assay [2] deals with T2, CLC-0 E166L mutant (Torpedo marmorata, UniProt P21564, C212S/E166L).
T2 sequence (P21564 1-805 E166L/C212S): T1 sequence (P21564 1-805 C212S) with E166L
In a few lines: as §1

Assay [3] concerns the target T3, CLC-0 E166C mutant (E127/K519) (Torpedo marmorata, UniProt P21564, C212S/E166C).
T3 sequence (P21564 1-805 E166C/C212S): T1 sequence (P21564 1-805 C212S) with E166C
In a few lines: as §1

As to `CCCCCCCC(=O)O` [octanoate], the IC50 is 2610 ± 300 µM in assay [1] (−40 mV); 1290 ± 130 µM in assay [1] (−60 mV); 670 ± 50 µM in assay [1] (−80 mV); 390 ± 10 µM in assay [1] (−100 mV); 300 ± 20 µM in assay [1] (−120 mV); 260 ± 30 µM in assay [1] (−140 mV). Further, the IC50 in assay [1] (−160 mV) worked out at 190 ± 40 µM; in assay [2] (−40 mV) it was 342 ± 53 µM; in assay [2] (−60 mV) it was 192 ± 22 µM; in assay [2] (−80 mV), 106 ± 10 µM; in assay [2] (−100 mV) it was 57 ± 5 µM; in assay [2] (−120 mV), 32 ± 3 µM. In addition, the IC50 is 18 ± 2 µM in assay [2] (−140 mV); 11 ± 1 µM in assay [2] (−160 mV); 88.5 ± 17.1 µM in assay [3] (−40 mV); 43.1 ± 6.4 µM in assay [3] (−60 mV); 20.7 ± 3.4 µM in assay [3] (−80 mV); 10.2 ± 1.8 µM in assay [3] (−100 mV). The IC50 in assay [3] (−120 mV) came out at 5.6 ± 1.1 µM; in assay [3] (−140 mV), 3.5 ± 0.8 µM; in assay [3] (−160 mV), 2 ± 0.5 µM. In assay [1] (various concentrations, initial tail current), the “effect on fast gate Po-V curve” value is “shifts the fast gate Po-V curve toward more depolarized voltages”.

For `O=C(O)COc1ccc(Cl)cc1` [CPA, p-chlorophenoxy acetate], the IC50 worked out at 9370 ± 330 µM in assay [1] (−40 mV); 5220 ± 230 µM in assay [1] (−60 mV); 2870 ± 200 µM in assay [1] (−80 mV); 1960 ± 210 µM in assay [1] (−100 mV); 1570 ± 190 µM in assay [1] (−120 mV); 1170 ± 190 µM in assay [1] (−140 mV). For the same compound, the IC50 in assay [1] (−160 mV) was 1340 ± 250 µM; in assay [2] (−40 mV) it was 4640 ± 190 µM; in assay [2] (−60 mV) it was 2610 ± 80 µM; in assay [2] (−80 mV) it was 1460 ± 30 µM; in assay [2] (−100 mV), 800 ± 20 µM; in assay [2] (−120 mV), 470 ± 10 µM. In addition, the IC50 in assay [2] (−140 mV) worked out at 280 ± 10 µM; in assay [2] (−160 mV), 180 ± 10 µM; in assay [3] (−40 mV) it was 581 ± 94 µM; in assay [3] (−60 mV), 349 ± 15 µM; in assay [3] (−80 mV), 186 ± 7 µM; in assay [3] (−100 mV), 104 ± 3 µM. For the same compound, the IC50 in assay [3] (−120 mV) was 61 ± 2 µM; in assay [3] (−140 mV), 38 ± 1 µM; in assay [3] (−160 mV), 26 ± 1 µM. The block of current was about 60% in assay [2] (0.3 mM CPA, −160 mV) and over 90% in assay [3] (0.3 mM CPA, −160 mV). Further, in assay [3] (−160 mV), the apparent koff was 17.2 s⁻¹. Moreover, the apparent kon in assay [3] (−160 mV) amounted to 630000 M⁻¹ s⁻¹.
